For assay [1], the target named is T1, Cannabinoid receptor 1 (Rattus norvegicus, UniProt P20272). Nature of the assay: Displacement of [3H]CP55940 from rat brain CB1 receptor by scintillation counting method. It counts as tissue-based. The gist of the method:
(§1)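 Competition binding with [3H]CP-55,940. Receptor source is rat brain membranes (CB1) or membranes from HEK293 cells expressing mouse or human CB2. Ki from competition curves by nonlinear regression. Ki is the mean of three independent experiments, each in triplicate.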

Assay [2] addresses Cannabinoid receptor 2 (Mus musculus, UniProt P47936). Put plainly: Displacement of [3H]CP55940 from mouse CB2 receptor expressed in HEK293 cell membrane by scintillation counting method. It counts as cell membranes. The essentials: as §1
Assay [3] has as its target T2, Cannabinoid receptor 2 (Homo sapiens, UniProt P34972). Nature of the assay: Displacement of [3H]CP55940 from human CB2 receptor expressed in HEK293 cell membrane by scintillation counting method. It counts as cell membranes. The gist of the method: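 Receptor source is rat brain membranes (CB1) or membranes from HEK293 cells expressing mouse or human CB2. Ki from competition curves by nonlinear regression. Ki is the mean of three independent experiments, each in triplicate.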

For assay [4], the target named is T1, Cannabinoid receptor 1. Nature of the assay: Agonist activity at rat […] CB1 receptor assessed as decrease in forskolin-stimulated cAMP level stimulated for 30 mins followed by Eu-cAMP tracer addition and measured after 60 mins. It counts as functional.
The target of assay [5] is T2, Cannabinoid receptor 2. Nature of the assay: Agonist activity at human CB2 receptor expressed in HEK293 cells assessed as decrease in forskolin-stimulated cAMP level up to 2.3 uM stimulated for 30 mins followed by Eu-cAMP tracer addition and measured after 60 mins. It counts as functional, cell-based. The conditions noted are these: dose microM <=2.3, time 90.0 min. The gist of the method: (§2)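 cAMP accumulation stimulated by forskolin, in HEK293 cells expressing rCB1 or hCB2. Forskolin-stimulated level set to 100%. EC50 obtained by nonlinear regression. […] Values are the average of two independent experiments, each run in triplicate.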

Assay [6] concerns the target Cannabinoid receptor 1 (Rattus norvegicus) (UniProt P20272). Put plainly: Agonist activity at rat CB1 receptor expressed in HEK293 cells assessed as inhibition of forskolin-stimulated cAMP level stimulated for 30 mins followed by Eu-cAMP tracer addition and measured after 60 mins relative to control. It counts as functional, cell-based. The conditions noted are these: filed as agonist, time 90.0 min. The essentials:
as §2

Assay [7] shares this target. Nature of the assay: Agonist activity at rat CB1 receptor expressed in HEK293 cells assessed as inhibition of forskolin-stimulated cAMP level stimulated for 30 mins followed by Eu-cAMP tracer addition and measured after 60 mins. It counts as functional, cell-based. The conditions noted are these: filed as agonist, time 90.0 min. The essentials:
as §2

The target is the same in assay [8]. Put plainly: Irreversible binding affinity to rat brain CB1 receptor assessed as inhibition of [3H]CP55940 binding to receptor at 10 fold Ki by saturation curve assay relative to control. It is filed as tissue-based. The conditions noted are these: filed as agonist. The essentials: (§3)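 Rat brain CB1 or HEK293 hCB2 membranes pretreated with the isothiocyanate ligand, then run in [3H]CP-55,940 saturation binding. Controls were processed in parallel without ligand. Percent covalent labeling = [Bmax(control) − Bmax(ligand)]/Bmax(control). At least two independent experiments in triplicate; mean ± SEM.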

The target of assay [9] is T2, Cannabinoid receptor 2. Put plainly: Irreversible binding affinity to human CB2 receptor expressed in HEK293 cells assessed as inhibition of [3H]CP55940 binding to receptor at 10 fold Ki by saturation curve assay relative to control. It is filed as cell-based. The gist of the method:
as §3

The nature of assay [10]: Selectivity ratio of Ki for displacement of [3H]CP55940 from human CB2 receptor expressed in HEK293 cells to Ki for displacement of [3H]CP55940 from mouse CB2 receptor expressed in HEK293 cells. It is filed as cell-based.

SMILES strings stand for the structures. Activity calls are given as the source filed them. The rule behind the calls is not given here.

Cannabinoid receptor 2 (Mus musculus, UniProt P47936), sequence (P47936 whole entry): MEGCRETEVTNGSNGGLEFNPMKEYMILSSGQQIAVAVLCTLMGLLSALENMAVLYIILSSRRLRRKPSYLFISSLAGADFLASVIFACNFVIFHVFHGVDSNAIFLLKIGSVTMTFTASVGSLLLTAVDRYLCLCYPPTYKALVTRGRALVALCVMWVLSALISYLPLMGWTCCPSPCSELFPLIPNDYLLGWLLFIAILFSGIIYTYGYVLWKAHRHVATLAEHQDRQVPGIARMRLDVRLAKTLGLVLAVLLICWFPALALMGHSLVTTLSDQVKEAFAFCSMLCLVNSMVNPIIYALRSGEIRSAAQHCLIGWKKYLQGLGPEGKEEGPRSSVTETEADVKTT
Cannabinoid receptor 1 (Rattus norvegicus), sequence (P20272 whole entry): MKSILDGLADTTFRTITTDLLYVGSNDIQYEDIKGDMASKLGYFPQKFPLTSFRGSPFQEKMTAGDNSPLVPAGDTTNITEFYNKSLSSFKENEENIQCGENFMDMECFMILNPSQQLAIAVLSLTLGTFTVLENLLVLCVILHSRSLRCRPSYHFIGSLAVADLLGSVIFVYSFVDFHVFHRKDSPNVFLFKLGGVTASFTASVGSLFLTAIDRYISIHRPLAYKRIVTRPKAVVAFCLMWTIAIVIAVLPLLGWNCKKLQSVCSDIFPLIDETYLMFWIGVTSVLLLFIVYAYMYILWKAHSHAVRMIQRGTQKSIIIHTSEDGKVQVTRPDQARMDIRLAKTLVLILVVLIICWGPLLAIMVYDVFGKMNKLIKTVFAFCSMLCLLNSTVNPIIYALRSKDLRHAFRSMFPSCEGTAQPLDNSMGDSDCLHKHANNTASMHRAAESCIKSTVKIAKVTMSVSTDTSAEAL
T1 sequence (P20272 whole entry): as above
T2 sequence (P34972 whole entry): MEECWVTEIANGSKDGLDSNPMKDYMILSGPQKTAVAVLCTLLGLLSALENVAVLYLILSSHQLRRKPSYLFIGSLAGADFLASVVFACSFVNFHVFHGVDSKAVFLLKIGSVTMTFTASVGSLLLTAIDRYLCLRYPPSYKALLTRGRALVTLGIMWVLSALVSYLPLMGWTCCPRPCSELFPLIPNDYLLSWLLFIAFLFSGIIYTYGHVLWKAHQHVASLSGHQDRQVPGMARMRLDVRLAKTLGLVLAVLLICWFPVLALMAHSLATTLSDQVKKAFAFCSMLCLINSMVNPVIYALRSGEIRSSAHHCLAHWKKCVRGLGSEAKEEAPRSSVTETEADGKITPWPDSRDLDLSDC

Consider `CC1(C)Oc2cc(C34CC5CC(CC(C(N)=O)(C5)O3)C4)cc(O)c2[C@@H]2C[C@H](O)CC[C@H]21`, for which the results for the Ki in assay [1], in assay [2] and in [3] were 28.7 nM, 865 nM and 369 nM, respectively.

Turning to `CC1(C)Oc2cc(C34CC5CC(CC(C(N)=O)(C5)O3)C4)cc(O)c2[C@@H]2C[C@H](CO)CC[C@H]21`, the Ki turned out to be 10.8 nM in [1], 34.9 nM in assay [2] and 91.8 nM in assay [3].

Consider `CC1(C)Oc2cc(C34CC5CC(CC(CN=C=S)(C5)O3)C4)cc(O)c2[C@@H]2C[C@H](O)CC[C@H]21`, for which the Ki in assay [1] is 4.8 nM; in assay [2], 9.5 nM; in assay [3] it was 3.6 nM. In [4], the EC50 was found to be 0.8 nM. Moreover, the outcome in assay [5] was inactive. For the same compound, the Emax in assay [6] came to 88%. Further, in [7], the inhibition entry is “Dose-dependent effect”. In addition, the Bmax was 65% in [8] and 32% in assay [9].

In the case of `CCCCCCC(C)(C)c1ccc([C@@H]2C[C@H](O)CC[C@H]2CCCO)c(O)c1`, the inhibition result in assay [7] is “Dose-dependent effect”.

`CC1(C)Oc2cc(C34CC5CC(CC(CN=[N+]=[N-])(C5)O3)C4)cc(O)c2[C@@H]2C[C@H](CO)CC[C@H]21`: the Ki worked out at 2 nM in [1], 0.7 nM in assay [2] and 2.2 nM in [3]. The EC50 in assay [4] turned out to be 0.9 nM. Besides, in [5], the result was inactive. Further, in assay [6], the Emax came to 93%. For the same compound, in [7], the inhibition entry was “Dose-dependent effect”.

Consider `CC1(C)Oc2cc(C34CC5CC(CC(C#N)(C5)O3)C4)cc(O)c2[C@@H]2C[C@H](O)CC[C@H]21`, for which the Ki was 26.6 nM in [1], 1.6 nM in [2] and 31.7 nM in assay [3]. Moreover, in assay [10], the Ratio Ki is 20.

With `CC1(C)Oc2cc(C34CC5CC(CC(CN=C=S)(C5)O3)C4)cc(O)c2[C@@H]2C[C@H](CO)CC[C@H]21`, the results for the inhibition constant (Ki) in [1], in [2] and in assay [3] were 8.4 nM, 6.6 nM and 4.7 nM, respectively. Further, the EC50 in [4] was 0.9 nM. The result in [5] was inactive. The Emax in [6] amounted to 94%. Also, in assay [7], the inhibition result was “Dose-dependent effect”.

On to `CC1(C)Oc2cc(C34CC5CC(CC(CN=[N+]=[N-])(C5)O3)C4)cc(O)c2[C@@H]2C[C@H](O)CC[C@H]21`, for which the Ki was found to be 2.3 nM in [1], 2.7 nM in [2] and 3.1 nM in assay [3]. In addition, the EC50 in assay [4] was found to be 3.1 nM. Also, the outcome in assay [5] was inactive. Moreover, the Emax in assay [6] came to 87%. Moreover, in assay [7], the inhibition entry is “Dose-dependent effect”.

The values are drawn from ChEMBL document CHEMBL4706700, “Oxa-adamantyl cannabinoids” (Bioorg Med Chem Lett, 2021).
